# Screens: PubChem BioAssay, several laboratories
# A3G deaminase: APOBEC3G DNA deaminase inhibitors, primary screen, biochemical, fluorescence, single-stranded DNA substrate, uHTS; recombinant A3G, ssDNA deamination FAM/TAMRA fluorescence; inhibition, % at 20 µM; 330,000 tested, 0.28% active; DNA dC->dU-editing enzyme APOBEC-3G (Homo sapiens), Q9HC16;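 active = inhibition of at least 40% at 20 µM, with no more than 30% in the related APOBEC3A deaminase screen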;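 also: plate controls were DMSO wells with A3G for no effect and wells lacking A3G enzyme for full effect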
# UCH37 inh: inhibitors of human UCH37 deubiquitinase, primary screen, biochemical, Ub-AMC cleavage, fluorescence | inhibition, % (concentration not given with the values) | purified proteasome/UCH37 | Ubiquitin carboxyl-terminal hydrolase isozyme L5 (Homo sapiens), Q9Y5K5 | AID 588478, 2011 | 330,000 tested, 0.33% active;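 active = mean inhibition over replicate wells above about 20%, limit read from the data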;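 also: 0% = compound-free wells with enzyme and 100% = wells lacking proteasome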
#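 Signal – fluorescence, ex 355 nm, em 460 nm · System – Proteasome-bound UCH37 · Input – 0.15 nM proteasome as dispensed · Timing – 30 min preincubation with enzyme, 25 min cleavage at room temperature · Read-out basis – percent inhibition of cleavage signal versus uninhibited and no-proteasome wells · Medium – Tris-HCl pH 7.4 with ATP-MgCl2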
# A3A deaminase: APOBEC3A ssDNA deaminase inhibitors, primary screen, selectivity assay for APOBEC3G inhibitor project, biochemical, FAM/TAMRA oligo cleavage fluorescence; AID 493011, 2011; inhibition, % at 20 µM; DNA dC->dU-editing enzyme APOBEC-3A (Homo sapiens), P31941; recombinant A3A, FAM/TAMRA ssDNA deamination fluorescence; 330,000 tested, 0.41% active;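 active = at least 40% inhibition at 20 µM here, with at most 30% in a related deaminase screen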;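 also: plate controls were A3A with DMSO for no effect and wells lacking A3A enzyme for full effect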
# Target sequence (P31941 whole entry, looked up): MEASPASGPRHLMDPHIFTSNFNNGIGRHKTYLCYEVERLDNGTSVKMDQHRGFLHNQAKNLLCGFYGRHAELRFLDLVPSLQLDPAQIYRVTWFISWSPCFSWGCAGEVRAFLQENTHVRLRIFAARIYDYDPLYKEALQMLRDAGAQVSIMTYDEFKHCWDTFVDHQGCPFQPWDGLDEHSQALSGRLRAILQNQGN
# GASC-1 inh: inhibitors of GASC-1 histone demethylase, primary screen, biochemical, fluorescence, DELFIA europium; Lysine-specific demethylase 4C (Homo sapiens), Q9H3R0; GST-JMJD2C(1-420) H3K9me3 demethylation; inhibition, % at 2.35 µM; 330,000 tested, 0.069% active;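 active = more than half of a compound's replicate wells show inhibition beyond 50%, single wells judged on their own value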;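 also: signal counts dimethyl H3K9 product captured on neutravidin plate; 0% = median of DMSO wells and 100% = 0.3 times that DMSO median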
# A3G conf: APOBEC3G deaminase inhibitor retest, confirmation, biochemical, fluorescence, single-stranded DNA substrate, single concentration; recombinant A3G ssDNA deaminase, UDG/FAM-TAMRA fluorescence; shares compounds with A3G deaminase; 890 tested, 72% active; inhibition, % at 20 µM; AID 493152, 2011;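 active = inhibition reaching a set limit in any replicate at 20 µM, the limit being 80% of the first screen's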
# UDG ctr A3G: E. coli UDG inhibitors, confirmation, counter-screen for APOBEC3G inhibitor project, biochemical, single concentration, fluorescence, FAM/TAMRA oligo; shares compounds with A3G deaminase; UDG counterscreen; inhibition, % at 20 µM; 710 tested, under 10 active; AID 504715, 2011;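 active = compounds giving 40% or more inhibition at 20 µM in any one of the three replicates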;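 also: plate controls were DMSO wells with UDG and oligo for no effect and DMSO wells lacking both for full effect; inhibitors lower the FAM signal released by uracil excision and alkaline cleavage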
# Target sequence (P12295 whole entry, looked up): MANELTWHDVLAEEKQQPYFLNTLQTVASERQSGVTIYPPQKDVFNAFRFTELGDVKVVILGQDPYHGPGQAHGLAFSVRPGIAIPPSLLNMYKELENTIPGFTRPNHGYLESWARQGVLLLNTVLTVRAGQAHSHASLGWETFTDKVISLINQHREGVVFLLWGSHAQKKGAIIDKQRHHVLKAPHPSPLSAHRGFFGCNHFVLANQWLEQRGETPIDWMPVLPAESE
# An asterisk follows results filed as active; i = inactive; / = no result given; + = active, no number. Compounds with a hit are over-represented: about 0.97% of the library has one in this group of screens.
SMILES,A3G deaminase,UCH37 inh,A3A deaminase,GASC-1 inh,A3G conf,UDG ctr A3G
O=C(Nc1cc(Cl)ccc1Cl)C1Cc2ccccc2OC1=NO (stereo not given),/,6,/,/,/,/
Cc1cccn2c(=O)c3cc(C(=O)NCc4ccco4)c(=N)n(CCOCCO)c3nc12,58*,/,27,4,29,/
Cc1cc(C(=O)NN=C2CCCC(=O)C2)c2ccccc2n1,/,4,/,/,/,/
O=c1sc2ccccc2c(=O)n1Cc1ccccc1F,-8,1,-3,-1,/,/
COC(=O)c1ccccc1NC(=O)c1sc(=S)n(C)c1N,40*,4,-1,9,41*,4
O=[N+]([O-])c1ccccc1NC(=S)NN=Cc1ccc(O)c(O)c1,/,8,/,/,/,/
Cc1cc(C)c2c(=O)n(CC(=O)Nc3cccc(Cl)c3C)sc2n1,72*,3,7,3,83*,-3
FC(F)(F)c1ccc(-c2nc(=S)[nH][nH]2)cc1,-7,2,-2,0,/,/
Cc1cccc(OCCn2c(=S)[nH]c3ccccc32)c1,62*,3,8,4,46*,-1
CCn1cc(C(=O)NCC(OC)OC)c(=O)c2cc(S(=O)(=O)N3CCC(C)CC3)ccc21,59*,7,-2,0,-2,-2
CS(=O)(=O)c1ccc2nc(N)sc2c1,-5,1,-2,2,/,/
CC(=O)Nc1cc(OC(C)=O)c2nonc2c1OC(C)=O,76*,8,2,17,70*,/
Cc1cccc(C)c1NC(=O)COc1cccc(C=NNC(=O)C(=O)NCc2ccccc2)c1,/,3,/,/,/,/
CCOC(=O)c1c(NC(=O)c2ccccc2Cl)sc2c1CCc1ccccc1-2,57*,-6,-1,-3,75*,-3
CCOC(=O)NC(=O)/C(N=Nc1cccc(C(F)(F)F)c1)=C(\C)O,-4,0,-2,-5,/,/
C=CCN1CCc2nc(N)sc2CC1,/,3,/,/,/,/
c1ccc(Nc2ncnc3sc4c(c23)CCC4)cc1,-5,4,-1,i,/,/
CCOC(=O)c1c(NC(=O)c2ccccc2)sc2c1CCc1ccccc1-2,58*,-149,0,2,16*,-2
O=C(Nc1n[nH]c(=S)s1)c1ccco1,83*,10,-3,4,88*,-3
CCc1cc2cc(C)cc(C)c2[nH]c1=S,49*,3,2,7,+,-3
N#Cc1cc2c([nH]c1=S)CCCC2,67*,6,2,1,78*,3
COCCCn1c(=NC(C)=O)c(C#N)cc2c(=O)n3cccc(C)c3nc21,16,i,15,12,/,/
N#C/C(=C\c1ccc(O)c(O)c1)C(=O)Nc1cccc2ncccc12,52*,/,8,21,59*,-2
Cc1c(C(=O)OC(C)C(=O)N(C)Cc2ccccc2)oc2ccccc12 (stereo not given),-4,2,-2,4,/,/
Cn1c(CSCCOc2ccccc2)n[nH]c1=S,41*,4,4,7,24,/
COc1cc(S(=O)(=O)Nc2cccc(C)c2)ccc1N=Cc1c(C)[nH]n(-c2ccccc2)c1=O,55*,/,1,-1,-2,/
CC(C)Cn1c(-c2ccc(Br)o2)n[nH]c1=S,41*,4,-4,10,76*,-4
